These results are taken from ChEMBL document CHEMBL1143126, “Synthesis, cytotoxic evaluation, and DNA binding of novel thiazolo[5,4-b]quinoline derivatives” (Bioorg Med Chem, 2008).

Molecules are shown by their SMILES. pIC50: −log10 of the molar value. A value given as a limit tells only on which side of the number the result lay.

A short description of assay [1]: Antiproliferative activity against human C33 cells after 72 hrs by MTT assay. Type of assay: functional, cell-based. Particulars: C33, 72 h. In outline: (§1)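 Cells seeded at 4.5–5.0 · 10⁴ cells/ml/well in 24-well plates, then incubated with or without compounds added in DMSO. After 72 h, MTT in PBS pH 7.2 was added. Formazan was dissolved in DMSO and the plates centrifuged, then absorbance was read at 540 nm. % growth inhibition = (1 − treated/untreated absorbance) × 100.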

Another assay deals with K562. Kind of assay: Antiproliferative activity against human K562 cells after 72 hrs by MTT assay. Type of assay: functional, cell-based. The settings on record: K562, 72 h. In outline: as §1
Assay [2] deals with DNA. Kind of assay: Ratio of Qmax for calf thymus DNA to Q50 for calf thymus DNA. In kind it is nucleic-acid assay. The settings on record: Bos taurus. Put shortly: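 Efficiency index calculated as Qmax/Q50 from ethidium displacement titrations (Tris–HCl pH 7.4, 0.15 M NaCl). Compounds were added serially from DMSO stocks (DMSO ≤8%), and quenching was read at 584 nm with 546 nm excitation. Qmax is the maximum quenching; Q50 is the concentration for 50% quenching of bound ethidium.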

In assay [3] the test system is DNA. In words: Displacement of ethidium bromide from calf thymus DNA. In kind it is nucleic-acid assay. Particulars: Bos taurus. Put shortly:
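Fluorescence quenching of the DNA–ethidium bromide complex in Tris–HCl pH 7.4 with 0.15 M NaCl and ethidium bromide. Emission read at 584 nm with excitation at 546 nm, corrected for dilution. Precipitation was monitored by 600 nm light scatter at 90°. Qmax is the maximum quenching; Q50 is the concentration giving 50% quenching. Means of three experiments, SD.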

The next assay relates to SW480. Kind of assay: Antiproliferative activity against human SW480 cells after 72 hrs by MTT assay. Particulars: SW480, 72 h. Type of assay: functional, cell-based. Put shortly:
as §1

A further assay deals with HeLa. Kind of assay: Antiproliferative activity against human HeLa cells after 72 hrs by MTT assay. In kind it is functional, cell-based. Put shortly:
as §1

In a further assay the test system is SW-620. In words: Antiproliferative activity against human SW620 cells after 72 hrs by MTT assay. In kind it is functional, cell-based. Particulars: SW-620, 72 h. Put shortly:
as §1

Take `COc1cc(NS(C)(=O)=O)ccc1Nc1c2ccccc2nc2ccccc12` [AMSACRINE]: in assay [1], the negative-log IC50 (pIC50) is 5.06.

`CSc1nc2c(Nc3cc(N)cc(CO)c3)c3ccccc3nc2s1`: the pIC50 in assay [1] is less than 3.70; with K562, 3.84; in the assay with SW480 it was less than 3.70; with HeLa, less than 3.70; in the assay with SW-620 it was 3.74. Moreover, the Ratio in the assay with DNA [2] was 0.79. The Q50 with DNA [3] was 22.6 µM.

For the compound `CNc1cccc(Nc2c3ccccc3nc3sc(SC)nc23)c1`, the negative logarithm of the IC50 (pIC50) in assay [1] was 3.87; with SW480 it was 3.99; in the assay with SW-620, 3.93. Moreover, the Ratio in the assay with DNA [2] is 2.37. The Q50 in the assay with DNA [3] stood at 4.18 µM.

With `CSc1nc2c(Nc3cccc(C(F)(F)F)c3)c3ccccc3nc2s1`, the pIC50 in assay [1] was 4.22. Moreover, the Ratio in the assay on DNA [2] turned out to be 3.08. In the assay on DNA [3], the Q50 turned out to be 0.53 µM.

Turning to `COc1ccc(Nc2c3ccccc3nc3sc(SC)nc23)cc1`, the pIC50 in assay [1] is less than 3.70; in the assay on K562, 4.11; in the assay with SW480, less than 3.70; with HeLa, less than 3.70; with SW-620, 3.96. Besides, the Ratio with DNA [2] turned out to be 0.39. Moreover, the Q50 with DNA [3] is 9.48 µM.

As to `CSc1nc2c(Nc3ccccc3)c3ccccc3nc2s1`, the negative logarithm of the IC50 (pIC50) in assay [1] is 3.81; with K562 it was less than 3.70; with SW480, less than 3.70; in the assay with HeLa, less than 3.70; in the assay on SW-620, less than 3.70. In addition, the Ratio in the assay on DNA [2] came out at 0.31. Moreover, the Q50 in the assay with DNA [3] amounted to 13.6 µM.

For the compound `CSc1nc2c(Nc3cccc(C#N)c3)c3ccccc3nc2s1`, the negative-log IC50 (pIC50) is 4.82 in assay [1]; 5.10 in the assay on K562; 4.54 in the assay on SW480; 5.11 in the assay with HeLa; 4.36 in the assay on SW-620. Further, the Ratio in the assay on DNA [2] is 0.68. In addition, the Q50 in the assay with DNA [3] was 11.5 µM.

For the compound `CSc1nc2c(Nc3cccc(N)c3)c3ccccc3nc2s1`, the pIC50 is 3.86 in assay [1]; 3.84 in the assay on K562; less than 3.70 in the assay on SW480; 3.75 in the assay on HeLa; less than 3.70 in the assay on SW-620. For the same compound, the Ratio with DNA [2] was 1.17. The compound further showed a Q50 with DNA [3] of 6.96 µM.

Take `CSc1nc2c(Nc3ccc(C#N)cc3)c3ccccc3nc2s1`: the pIC50 was less than 3.70 in assay [1]; 3.92 in the assay with K562; less than 3.70 with SW480; 3.85 with HeLa; less than 3.70 in the assay with SW-620. Moreover, in the assay on DNA [2], the Ratio was 0.9. Besides, the Q50 in the assay on DNA [3] is 14.3 µM.

With `CSc1nc2c(Nc3cccc([N+](=O)[O-])c3)c3ccccc3nc2s1`, the pIC50 in assay [1] was less than 3.70; with K562, less than 3.70; in the assay on SW480, less than 3.70; in the assay with HeLa, 3.82; with SW-620 it was 3.79.

Take `CSc1nc2c(Nc3cccc(O)c3)c3ccccc3nc2s1`: the negative logarithm of the IC50 (pIC50) in assay [1] is 3.84; in the assay on K562, 3.76; in the assay on SW480 it was 3.83; with HeLa, less than 3.70; in the assay on SW-620, 3.83. The Ratio in the assay on DNA [2] is 2.15. Besides, the Q50 in the assay on DNA [3] worked out at 7.64 µM.

For the compound `Nc1cc(CO)cc(Nc2c3ccccc3nc3ccccc23)c1`, the Ratio in the assay with DNA [2] came to 6.49. In the assay on DNA [3], the Q50 was 7.36 µM.

The compound `CCN(CC)CCNc1nc2c(Nc3ccccc3)c3ccccc3nc2s1` gave a pIC50 in assay [1] of 4.65. In addition, in the assay with DNA [2], the Ratio turned out to be 0.46. The same compound displayed a Q50 in the assay on DNA [3] of 52.5 µM.

Turning to `CCN(CC)CCNC(=O)c1cccc(Nc2c3ccccc3nc3sc(SC)nc23)c1`, the negative-log IC50 (pIC50) was 4.70 in assay [1]; 4.90 in the assay on K562; 4.87 with SW480; 4.66 in the assay with HeLa; 4.71 in the assay with SW-620. Moreover, in the assay on DNA [2], the Ratio stood at 1.39. Moreover, the Q50 in the assay with DNA [3] came out at 16.6 µM.

As for `CCN(CC)CCNc1c2ccccc2nc2sc(SC)nc12`, the pIC50 is 5.04 in assay [1]; 5.11 in the assay on K562; 4.55 with SW480; 4.89 in the assay on HeLa; 4.77 in the assay on SW-620. For the same compound, in the assay on DNA [2], the Ratio worked out at 4.87. The compound also had a Q50 in the assay with DNA [3] of 9.44 µM.

Turning to `CSc1nc2c(Nc3cccc(Cl)c3)c3ccccc3nc2s1`, the pIC50 in assay [1] is 3.89; with SW480, 3.96; in the assay with SW-620, 3.89. Besides, the Ratio in the assay on DNA [2] was 2. In addition, the Q50 with DNA [3] turned out to be 1.29 µM.

Turning to `CSc1nc2c(Nc3cccc(NC(C)=O)c3)c3ccccc3nc2s1`, the negative-log IC50 (pIC50) in assay [1] is less than 3.70; with K562 it was 4.07; in the assay with SW480, less than 3.70; in the assay with HeLa, less than 3.70; with SW-620, 3.81. Also, in the assay on DNA [2], the Ratio is 0.82. The Q50 with DNA [3] came out at 18.4 µM.

Take `CCN(CC)CCNc1nc2c(Cl)c3ccccc3nc2s1`: the negative-log IC50 (pIC50) in assay [1] was 5.03; in the assay with K562, 5.03; in the assay with SW480, 4.71; with HeLa, 4.89; in the assay with SW-620, 4.82. The Ratio with DNA [2] was found to be 2.36. The same compound returned a Q50 in the assay with DNA [3] of 11.1 µM.

For the compound `CSc1nc2c(Nc3ccc(Cl)cc3)c3ccccc3nc2s1`, the pIC50 in assay [1] was less than 3.70; with SW480, less than 3.70; with HeLa it was 3.91; in the assay with SW-620, 3.84. Besides, the Ratio with DNA [2] turned out to be 0.84. For the same compound, in the assay with DNA [3], the Q50 was 2.19 µM.

In the case of `COc1cccc(Nc2c3ccccc3nc3sc(SC)nc23)c1`, the pIC50 in assay [1] was 4.12; in the assay on K562, 4.65; in the assay on SW480, 4.18; with HeLa, 4.60; in the assay on SW-620 it was 4.58. In addition, the Ratio with DNA [2] came out at 1.79. For the same compound, the Q50 with DNA [3] came out at 3.71 µM.
